Results taken from ChEMBL document CHEMBL4706553, “Discovery of potent small molecule PROTACs targeting mutant EGFR” (Eur J Med Chem, 2020).
Calls of active or inactive are those of the source.

Key:
[1] = system: von Hippel-Lindau disease tumor suppressor/Epidermal growth factor receptor (Homo sapiens), P00533+P40337 [UNDEFINED MUTATION]; assay: Protac activity at VHL/EGFR del19 mutant in human HCC827 cells assessed as induction of EGFR degradation at 33 nM by Western blot analysis; type: cell-based; settings: time 12-72 hrs, TDE = time-dependent effect
Procedure, shortened: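 Time course in HCC827 cells at 33 nM, with protein harvested at each stated time point. EGFR^del19 detected by Western blot.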

[2] = system: von Hippel-Lindau disease tumor suppressor/Epidermal growth factor receptor (Homo sapiens), P00533+P40337 [UNDEFINED MUTATION]; assay: Protac activity at VHL/EGFR del19 mutant in human HCC827 cells assessed as induction of EGFR degradation at 0.033 uM pretreated with VHL ligand, VHL-Ac for 2 hrs followed by incubation with compound for 24 hrs by Western blot analysis; type: cell-based
[3] = system: von Hippel-Lindau disease tumor suppressor/Epidermal growth factor receptor (Homo sapiens), P00533+P40337 [UNDEFINED MUTATION]; assay: Protac activity at VHL/EGFR del19 mutant in human HCC827 cells assessed as induction of EGFR degradation at 0.033 uM pretreated with autophagy inhibitor, chloroquine for 2 hrs followed by incubation with compound for 24 hrs by Western blot analysis; type: cell-based
A-431 = assay: Antiproliferative activity against human A431 cells expressing wild type EGFR assessed as cell growth inhibition measured after 72 hrs by MTT assay; type: functional, cell-based; settings: A-431, 72 h
Procedure, shortened: (§1)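 Cells were seeded at 3000–8000/well and allowed 24 h, then exposed to serial compound concentrations for 72 h. MTT (5 mg/mL stock in PBS) was added for 4 h, supernatant removed and DMSO added. IC50, defined as 50% growth inhibition, was derived by nonlinear regression (log inhibitor vs response).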

HepG2 = assay: Antiproliferative activity against human HepG2 cells expressing VEGFR2 assessed as cell growth inhibition measured after 72 hrs by MTT assay; type: functional, cell-based; settings: HepG2, 72 h; procedure, shortened: as §1
[4] = system: von Hippel-Lindau disease tumor suppressor/Epidermal growth factor receptor (Homo sapiens), P00533+P40337 [UNDEFINED MUTATION]; assay: Protac activity at VHL/EGFR del19 mutant in human HCC827 cells assessed as induction of EGFR degradation at 0.033 uM pretreated with VHL ligand, VHL-L for 2 hrs followed by incubation with compound for 24 hrs by Western blot analysis; type: cell-based
[5] = system: von Hippel-Lindau disease tumor suppressor/Epidermal growth factor receptor (Homo sapiens), P00533+P40337 [UNDEFINED MUTATION]; assay: Protac activity at VHL/EGFR del19 mutant in human HCC827 cells assessed as induction of EGFR degradation at 33 nM incubated for 24 hrs measured following drug wash-out for 24 hrs by Western blot analysis; type: cell-based
Procedure, shortened: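 HCC827 cells (RPMI-1640, 10% heat-inactivated FBS, 1% sodium pyruvate, 1% glutamine, 37 °C, 5% CO₂) treated at 33 nM for 24 h. Medium then replaced with compound-free medium, and protein harvested at the stated times. EGFR read by Western blot; n = 2.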

[6] = system: von Hippel-Lindau disease tumor suppressor/Epidermal growth factor receptor (Homo sapiens), P00533+P40337 [UNDEFINED MUTATION]; assay: Protac activity at VHL/EGFR del19 mutant in human HCC827 cells assessed as induction of EGFR degradation at 33 nM measured after 24 hrs by Western blot analysis; type: cell-based
Procedure, shortened: (§2)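 HCC827 cells seeded at 0.5–1 × 10⁶ per well, grown 24 h, then treated at the stated concentrations for 24 h. EGFR^del19 level by Western blot with anti-EGFR antibody and β-actin loading control.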

[7] = biological target: von Hippel-Lindau disease tumor suppressor/Epidermal growth factor receptor (Homo sapiens, UniProt P00533+P40337); assay: Protac activity at VHL/EGFR del19 mutant in human HCC827 cells assessed as induction of EGFR degradation measured after 48 hrs by Western blot analysis; type: cell-based
Procedure, shortened: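 HCC827 cells seeded at 0.5–1 × 10⁶ per well, then treated at the stated concentrations for 48 h. EGFR by Western blot; n = 3. DC₅₀ (concentration giving 50% EGFR loss) by nonlinear regression, log(inhibitor) vs response.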

[8] = system: von Hippel-Lindau disease tumor suppressor/Epidermal growth factor receptor (Homo sapiens), P00533+P40337 [UNDEFINED MUTATION]; assay: Protac activity at VHL/EGFR del19 mutant in human HCC827 cells assessed as induction of EGFR degradation by measuring reduction in EGFR phosphorylation at 3 nM incubated for 48 hrs by Western blot analysis; type: cell-based
Procedure, shortened: (§3)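 HCC827 or H1975 cells treated at the stated concentrations for 48 h. Lysates probed by Western blot for EGFR, P-EGFR, Akt and P-Akt (each 1:1000); n = 2.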

HCC827 [9] = assay: Induction of apoptosis in human HCC827 cells assessed as apoptotic cells at 100 nM measured after 48 hrs by AnnexinV-FITC/propidium iodide staining based flow cytometry analysis relative to control; type: functional
Procedure, shortened: (§4)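 To measure apoptosis, cells were seeded at 0.5–1 × 10⁶ per well, grown 24 h, then treated for 48 h. Collected cells were stained with an Annexin V-FITC apoptosis detection kit following its instructions, and apoptosis rate was read by flow cytometry. n = 2.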

[10] = system: von Hippel-Lindau disease tumor suppressor/Epidermal growth factor receptor (Homo sapiens), P00533+P40337 [UNDEFINED MUTATION]; assay: Protac activity at VHL/EGFR del19 mutant in human HCC827 cells assessed as induction of EGFR degradation at 1 to 33 nM incubated for 24 hrs by Western blot analysis; type: cell-based; settings: dose 1-33 nM; procedure, shortened: as §2
[11] = system: von Hippel-Lindau disease tumor suppressor/Epidermal growth factor receptor (Homo sapiens), P00533+P40337 [L858R,T790M]; assay: Protac activity at VHL/EGFR L858R/T790M mutant in human H1975 cells assessed as induction of degradation of EGFR at 0.1 uM pretreated with mTOR inhibitor, rapamycin for 8 hrs followed by incubation with compound for 16 hrs by Western blot analysis; type: cell-based; settings: NCI-H1975
Procedure, shortened: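 H1975 cells given rapamycin at the stated concentrations for 8 h, then compound for 16 h. EGFR by Western blot; n = 3.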

[12] = biological target: von Hippel-Lindau disease tumor suppressor/Epidermal growth factor receptor (Homo sapiens, UniProt P00533+P40337, T790M/L858R); assay: Protac activity at VHL/EGFR L858R/T790M mutant in human H1975 cells assessed as induction of degradation of EGFR incubated for 48 hrs by Western blot analysis; type: cell-based; settings: nci-h1975
Procedure, shortened: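 H1975 cells exposed to the stated concentrations for 48 h. EGFR by Western blot; n = 3. DC₅₀ by nonlinear regression, log(inhibitor) vs response.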

[13] = system: von Hippel-Lindau disease tumor suppressor/Epidermal growth factor receptor (Homo sapiens), P00533+P40337 [UNDEFINED MUTATION]; assay: Protac activity at VHL/EGFR del19 mutant in human HCC827 cells assessed as induction of EGFR degradation by measuring reduction in Akt phosphorylation at 3 nM incubated for 48 hrs by Western blot analysis; type: cell-based; procedure, shortened: as §3
NCI-H1975 [14] = assay: Induction of apoptosis in human NCI-H1975 cells at 333 to 1000 nM measured after 48 hrs by AnnexinV-FITC/propidium iodide staining based flow cytometry analysis; type: functional, cell-based; settings: dose 333-1000 nM; procedure, shortened: as §4
NCI-H1975 [15] = assay: Effect on Akt protein expression in human H1975 cells at 0.1 to 1 uM incubated for 48 hrs by Western blot analysis; type: functional, cell-based; settings: dose 0.1-1 µM
HCC827 [16] = assay: Effect on Akt protein expression in human HCC827 cells at 0.003 to 0.33 uM incubated for 48 hrs by Western blot analysis; type: functional, cell-based; settings: dose 0.003-0.33 µM
NCI-H1975 [17] = assay: Inhibition of colony formation in human NCI-H1975 cells at 100 nM incubated for 15 days by crystal violet staining based analysis; type: functional, cell-based; settings: time 15.0 day
Procedure, shortened: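 Colony formation: 200 cells per well were seeded and incubated 24 h, then kept with compound for 15 days. After three PBS washes, cells were fixed in cold 75% ethanol and stained with 0.1% crystal violet in water for 1 h. Colonies were counted.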

[18] = system: von Hippel-Lindau disease tumor suppressor/Epidermal growth factor receptor (Homo sapiens), P00533+P40337 [UNDEFINED MUTATION]; assay: Protac activity at VHL/EGFR del19 mutant in human HCC827 cells assessed as induction of EGFR degradation at 0.033 uM pretreated with EGFR inhibitor, F for 2 hrs followed by incubation with compound for 24 hrs by Western blot analysis; type: cell-based

Cc1ncsc1-c1ccc(CNC(=O)[C@@H]2C[C@@H](O)CN2C(=O)[C@@H](NC(=O)CCCCCCN2CCN(c3ccc(Nc4ncc5nc(Nc6ccccc6)n(C6CCCC6)c5n4)cc3)CC2)C(C)(C)C)cc1
Activity [1]: Tde
Activity [2]: inactive
Activity [3]: inactive
IC50 (A-431): 245 nM
IC50 (HepG2): > 5000 nM
Activity [4]: Active
Activity [5]: Active
Activity [6]: Active
DC50 [7]: 0.51 nM
Activity [8]: Active
Activity (HCC827 [9]): 44.8%
Activity [10]: Active
Activity [11]: Active
DC50 [12]: 126 nM
Activity [13]: Active
Activity (NCI-H1975 [14]): inactive
Activity (NCI-H1975 [15]): inactive
Activity (HCC827 [16]): inactive
inhibition (NCI-H1975 [17]): Active
Activity [18]: inactive
